Legend:
Format in all cases: functional
Mus musculus [1] = test: Antitumor activity was evaluated as percent increase in life span in BDF1 mice (six mice per group) implanted intraperitoneally with P-388 leukemia cells (10e6 )at a dose of 100 mg/Kg,; conditions: P388, ip
Procedure, shortened: (§1)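 Male BDF1 mice (average weight 23 g) implanted ip with 10^6 P-388 cells on day 0. Treatment in sterile 0.9% saline given ip daily for 9 days starting 24 h after implantation; saline-only controls. Animals observed up to 60 days. Median survival of treated (T) vs controls (C) expressed as %ILS = (T/C − 1) × 100; significance at P < 0.05.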

Mus musculus [2] = test: Antitumor activity was evaluated as median survival time in BDF1 mice (six mice per group) implanted intraperitoneally with P-388 leukemia cells (10e6 )at a dose of 100 mg/Kg,
Procedure, shortened: (§2)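 Male BDF1 mice (average weight 23 g) inoculated ip with 10^6 P-388 leukemia cells on day 0; leukemia maintained by weekly ip passage in female DBA/2 mice. Compound in sterile 0.9% saline given ip once daily for 9 consecutive days starting 24 h after implantation; controls received saline alone. Animals observed for 60 days or until death; median survival time recorded.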

Mus musculus [3] = test: Antitumor activity was evaluated as median survival time in BDF1 mice (six mice per group) implanted intraperitoneally with P-388 leukemia cells (10e6 )at a dose of 500 mg/Kg,; procedure, shortened: as §2
Mus musculus [4] = test: Antitumor activity was evaluated as percent increase in life span in BDF1 mice (six mice per group) implanted intraperitoneally with P-388 leukemia cells (10e6 )at a dose of 500 mg/Kg,; conditions: P388, ip; procedure, shortened: as §1
Mus musculus [5] = test: Antitumor activity was evaluated as median survival time in BDF1 mice (six mice per group) implanted intraperitoneally with P-388 leukemia cells (10e6 )at a dose of 300 mg/Kg,; procedure, shortened: as §2
Mus musculus [6] = test: Antitumor activity was evaluated as percent increase in life span in BDF1 mice (six mice per group) implanted intraperitoneally with P-388 leukemia cells (10e6 )at a dose of 300 mg/Kg,; conditions: P388, ip; procedure, shortened: as §1
Mus musculus [7] = test: Antitumor activity was evaluated as median survival time in BDF1 mice (six mice per group) implanted intraperitoneally with P-388 leukemia cells (10e6 )at a dose of 600 mg/Kg,; procedure, shortened: as §2
Mus musculus [8] = test: Antitumor activity was evaluated as percent increase in life span in BDF1 mice (six mice per group) implanted intraperitoneally with P-388 leukemia cells (10e6 )at a dose of 600 mg/Kg,; conditions: P388, ip; procedure, shortened: as §1

SMILES | ILS at 100 mg/kg (Mus musculus [1]) | MST (Mus musculus [2]) | MST (Mus musculus [3]) | ILS at 500 mg/kg (Mus musculus [4]) | MST (Mus musculus [5]) | ILS at 300 mg/kg (Mus musculus [6]) | MST (Mus musculus [7]) | ILS at 600 mg/kg (Mus musculus [8])
Nc1ncnc2c1ncn2C1O[C@H](COP2(=O)OCCCO2)[C@@H](O)[C@@H]1O (stereo not given in full) | 0% | 9 days | – | – | – | – | – | –
Nc1ncnc2c1ncn2C1O[C@H](COP2(=O)NCCCO2)[C@@H](O)[C@@H]1O (stereo not given in full) | 33% | 12 days | 8 days | -11% | 12 days | 33% | – | –
Nc1ncnc2c1ncn2[C@@H]1O[C@H](CO)[C@@H](O)[C@H]1O [ADENOSINE] | – | – | – | – | – | – | 12 days | 33%
